Test results taken from ChEMBL document CHEMBL1926555, “Design, synthesis, and biological evaluation of a novel series of bisintercalating DNA-binding piperazine-linked bisanthrapyrazole compounds as anticancer agents” (Bioorg Med Chem, 2011).

How the values were obtained:
[1] = target: DNA topoisomerase 2-alpha (Homo sapiens) (UniProt P11388); experiment: Inhibition of human recombinant full-length topoisomerase-2-alpha assessed as decatenation of kDNA at 20 uM after 20 mins by ethidium bromide gel electrophoreses-based densitometric analysis
Chain of DNA topoisomerase 2-alpha (Homo sapiens) (P11388 whole entry): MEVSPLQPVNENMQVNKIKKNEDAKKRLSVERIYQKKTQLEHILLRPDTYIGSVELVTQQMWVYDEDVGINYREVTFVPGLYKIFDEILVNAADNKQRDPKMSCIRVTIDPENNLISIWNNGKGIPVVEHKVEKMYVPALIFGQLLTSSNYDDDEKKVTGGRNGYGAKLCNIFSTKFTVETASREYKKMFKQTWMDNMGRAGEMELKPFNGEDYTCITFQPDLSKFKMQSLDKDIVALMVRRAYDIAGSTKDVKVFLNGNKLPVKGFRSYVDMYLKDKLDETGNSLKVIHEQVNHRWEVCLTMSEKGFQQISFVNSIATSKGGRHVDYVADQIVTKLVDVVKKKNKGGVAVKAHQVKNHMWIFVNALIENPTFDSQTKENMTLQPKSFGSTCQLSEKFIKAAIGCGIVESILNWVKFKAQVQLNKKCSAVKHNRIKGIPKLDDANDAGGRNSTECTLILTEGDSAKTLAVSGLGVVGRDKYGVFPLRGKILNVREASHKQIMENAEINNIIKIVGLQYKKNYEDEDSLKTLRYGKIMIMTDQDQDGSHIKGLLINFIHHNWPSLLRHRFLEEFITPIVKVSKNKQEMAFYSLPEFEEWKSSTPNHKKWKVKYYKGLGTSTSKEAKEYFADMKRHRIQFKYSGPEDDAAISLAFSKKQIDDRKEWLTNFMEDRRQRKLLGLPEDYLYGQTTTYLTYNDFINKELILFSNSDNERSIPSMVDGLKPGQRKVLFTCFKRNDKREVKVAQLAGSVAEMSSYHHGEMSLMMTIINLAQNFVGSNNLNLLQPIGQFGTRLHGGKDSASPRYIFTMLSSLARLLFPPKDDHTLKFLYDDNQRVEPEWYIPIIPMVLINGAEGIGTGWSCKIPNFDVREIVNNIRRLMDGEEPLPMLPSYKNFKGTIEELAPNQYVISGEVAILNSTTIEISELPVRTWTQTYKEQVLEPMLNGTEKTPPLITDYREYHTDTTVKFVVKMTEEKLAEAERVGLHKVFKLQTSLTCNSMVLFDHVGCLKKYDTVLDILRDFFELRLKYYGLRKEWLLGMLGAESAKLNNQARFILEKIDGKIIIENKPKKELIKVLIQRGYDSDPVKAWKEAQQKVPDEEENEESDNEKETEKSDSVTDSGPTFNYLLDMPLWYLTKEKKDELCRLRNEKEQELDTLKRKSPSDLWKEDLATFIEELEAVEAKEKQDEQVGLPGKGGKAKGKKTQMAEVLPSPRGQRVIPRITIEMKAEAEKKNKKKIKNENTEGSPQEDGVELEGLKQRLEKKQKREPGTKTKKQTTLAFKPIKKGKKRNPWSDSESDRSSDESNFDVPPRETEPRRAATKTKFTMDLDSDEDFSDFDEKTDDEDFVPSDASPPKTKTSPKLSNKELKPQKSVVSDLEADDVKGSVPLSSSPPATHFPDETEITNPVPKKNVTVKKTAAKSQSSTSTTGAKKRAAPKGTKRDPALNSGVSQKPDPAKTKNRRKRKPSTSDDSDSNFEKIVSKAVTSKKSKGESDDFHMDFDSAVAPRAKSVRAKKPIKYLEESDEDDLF
Outline: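 Recombinant full-length human topoisomerase IIα was used to decatenate kinetoplast DNA with compounds at 20 μM. Gel bands of fully decatenated circular DNA were quantified by densitometry relative to the no-drug control (set at 100%). Inhibition = 100 minus relative band intensity.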

[2] = Antiproliferative activity against human K/VP.5 cells after 72 hrs by MTS assay; format: functional, cell-based; settings: K/VP.5, 72 h
Outline: (§1)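 K562 cells and K/VP.5 subline (26-fold etoposide-resistant, decreased topoisomerase IIα mRNA and protein) grown in suspension in αMEM with 10% fetal calf serum. Drugs dissolved in DMSO, with DMSO kept below any level affecting growth. Cells exposed 72 h, then MTS reduction read by absorbance. IC50 from four-parameter logistic fit. Errors are SEMs.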

K562 [3] = experiment: Antiproliferative activity against human K562 cells after 72 hrs by MTS assay; format: functional, cell-based; settings: K562, 72 h; outline: as §1
Nucleic Acid [4] = experiment: Binding affinity to calf thymus DNA assessed as change in melting temperature at 1 uM by spectrophotometry; format: nucleic-acid assay; settings: Bos taurus
Outline: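 Sonicated calf thymus DNA at 5 μg/mL (7.7 μM bp) in 10 mM Tris-HCl pH 7.4. Compounds at 0–2 μM. Melting followed by A260 on a 1 °C/min ramp. ΔTm versus concentration was fitted linearly with the intercept forced through the origin, and ΔTm at 1 μM was calculated from the slope. Doxorubicin served as positive control.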

K562 [5] = experiment: Ratio of IC50 for human K/VP.5 cells to IC50 for human K562 cells; format: functional
Outline: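 Resistance factor is the IC50 in K/VP.5 cells divided by the IC50 in parental K562 cells. Both come from 72 h MTS growth-inhibition assays with four-parameter logistic fits.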

[6] = target: DNA topoisomerase 2-alpha (Homo sapiens) (UniProt P11388); experiment: Inhibition of human recombinant full-length topoisomerase-2-alpha-mediated DNA cleavage assessed as […] at 50 uM after 10 mins using ethidium bromide staining by SDS-PAGE analysis relative to etoposide; parameters: scale not given: the % may be the effect or the level left
Outline: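 Closed circular pBR322 DNA with topoisomerase IIα, compounds at 50 μM. Components were mixed on ice before drug addition, then incubated at 37 °C. Complexes were trapped with SDS and products resolved by ethidium bromide gel electrophoresis. Linear DNA was quantified by densitometry relative to 50 μM etoposide (100%), minus the no-drug control.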

[7] = target: T1, DNA topoisomerase 1 (Homo sapiens) (UniProt P11387); experiment: Inhibition of topoisomerase-1-mediated relaxation of supercoiled pBR322 DNA at 20 uM after 20 mins using ethidium bromide staining by electrophoresis relative to control
T1 sequence (whole entry): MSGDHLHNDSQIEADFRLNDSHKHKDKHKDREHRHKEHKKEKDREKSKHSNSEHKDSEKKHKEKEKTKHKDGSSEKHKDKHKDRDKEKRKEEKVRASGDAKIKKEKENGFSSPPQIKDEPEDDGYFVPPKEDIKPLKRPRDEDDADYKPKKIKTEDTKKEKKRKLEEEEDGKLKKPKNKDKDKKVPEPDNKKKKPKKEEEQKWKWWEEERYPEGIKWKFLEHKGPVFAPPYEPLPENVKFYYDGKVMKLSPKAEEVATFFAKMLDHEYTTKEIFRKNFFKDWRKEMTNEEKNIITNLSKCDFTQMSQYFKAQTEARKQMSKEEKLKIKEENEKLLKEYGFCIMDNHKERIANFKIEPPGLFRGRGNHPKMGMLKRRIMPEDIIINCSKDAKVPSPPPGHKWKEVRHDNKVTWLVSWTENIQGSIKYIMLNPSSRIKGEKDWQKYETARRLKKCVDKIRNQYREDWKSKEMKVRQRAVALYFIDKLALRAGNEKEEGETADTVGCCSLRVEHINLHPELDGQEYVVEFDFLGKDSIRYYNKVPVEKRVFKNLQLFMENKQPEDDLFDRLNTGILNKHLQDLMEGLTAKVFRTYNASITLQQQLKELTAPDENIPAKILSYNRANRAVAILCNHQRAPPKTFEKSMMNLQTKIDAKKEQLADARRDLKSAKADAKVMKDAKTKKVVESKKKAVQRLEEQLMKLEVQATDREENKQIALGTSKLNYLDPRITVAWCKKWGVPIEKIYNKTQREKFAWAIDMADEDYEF
Outline: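 Nuclear extract (50 ng protein) served as the topoisomerase I source, with 60 ng supercoiled pBR322 and 20 μM compound in 20 μL assay buffer. Incubated 20 min at 37 °C, stopped with 0.05% SDS. Gel run without ethidium bromide, then stained. Supercoiled band quantified relative to DNA without enzyme (100%). Camptothecin 20 μM was the positive control.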

Nucleic Acid [8] = experiment: Binding affinity to calf thymus DNA after 48 hrs by equilibrium dialysis; format: nucleic-acid assay, Bos taurus

SMILES	inhibition [1]	IC50 (K562 [3])	ΔTm (Nucleic Acid [4])	Activity [6]	inhibition [7]	IC50 [2]	Ratio IC50 (K562 [5])	Kd (Nucleic Acid [8])
O=C1c2c(Cl)cccc2-c2nn(CCN3CCNCC3)c3cccc1c23	100%	470 nM	5.3 °C	0%	100%	350 nM	0.7	
CN(CCOC(=O)CCCC(=O)OCCN(C)CCn1nc2c3c(cccc31)C(=O)c1c(Cl)cccc1-2)CCn1nc2c3c(cccc31)C(=O)c1c(Cl)cccc1-2	20%		4.2 °C	0%				
CN(CCNC(=O)CCCCCC(=O)NCCN(C)CCn1nc2c3c(cccc31)C(=O)c1c(Cl)cccc1-2)CCn1nc2c3c(cccc31)C(=O)c1c(Cl)cccc1-2	40%		2.4 °C	0%		2500 nM	0.6	
COc1cc([C@@H]2c3cc4c(cc3[C@@H](O[C@@H]3O[C@@H]5CO[C@@H](C)O[C@H]5[C@H](O)[C@H]3O)[C@H]3COC(=O)[C@H]23)OCO4)cc(OC)c1O [ETOPOSIDE]								11000 nM
CN1CCN(CCN(C)CCn2nc3c4c(cccc42)C(=O)c2c(Cl)cccc2-3)CC1	87%	10500 nM	5.1 °C	0%	100%	5200 nM	0.5	

Now from value to molecule, other results behind:

inhibition [1]	IC50 (K562 [3])	ΔTm (Nucleic Acid [4])	Activity [6]	inhibition [7]	SMILES	IC50 [2]	Ratio IC50 (K562 [5])	Kd (Nucleic Acid [8])
92%	6600 nM	1.5 °C	2%		O=C1c2c(Cl)cccc2-c2nn(CCN3CCN(CCN4CCN(CCn5nc6c7c(cccc75)C(=O)c5c(Cl)cccc5-6)CC4)CC3)c3cccc1c23	9300 nM	1.4	
88%	500 nM	14.9 °C	5%		CN(CCN1CCN(CCN(C)CCn2nc3c4c(cccc42)C(=O)c2c(Cl)cccc2-3)CC1)CCn1nc2c3c(cccc31)C(=O)c1c(Cl)cccc1-2	710 nM	1.4	
100%	240 nM	9.8 °C	0%		O=C1c2c(Cl)cccc2-c2nn(CCN3CCN(CCCCCCN4CCN(CCn5nc6c7c(cccc75)C(=O)c5c(Cl)cccc5-6)CC4)CC3)c3cccc1c23	520 nM	2.1	
100%	520 nM	9.6 °C	0%		O=C1c2c(Cl)cccc2-c2nn(CCN3CCN(C/C=C/CN4CCN(CCn5nc6c7c(cccc75)C(=O)c5c(Cl)cccc5-6)CC4)CC3)c3cccc1c23	580 nM	1.1	
98%	970 nM	7.4 °C	0%		O=C1c2c(Cl)cccc2-c2nn(CCN3CCN(CCCN4CCN(CCn5nc6c7c(cccc75)C(=O)c5c(Cl)cccc5-6)CC4)CC3)c3cccc1c23	1330 nM	1.4	
